Measured values published in ChEMBL document CHEMBL2021777 (J Med Chem, 2012).
Calls of active or inactive are those of the source.

Legend:
[1] = target: Neuronal acetylcholine receptor; alpha2/beta2 (Rattus norvegicus, UniProt P12389+P12390); experiment: Displacement of [3H] epibatidine from rat alpha2beta2 nAChR by beta scintillation counting; type: protein-complex assay
[2] = target: Neuronal acetylcholine receptor; alpha4/beta4 (Rattus norvegicus, UniProt P09483+P12392); experiment: Displacement of [3H] epibatidine from rat alpha4beta4 nAChR by beta scintillation counting; type: protein-complex assay
[3] = target: Neuronal acetylcholine receptor; alpha3/beta2 (Rattus norvegicus, UniProt P04757+P12390); experiment: Displacement of [3H] epibatidine from rat alpha3beta2 nAChR by beta scintillation counting; type: protein-complex assay
[4] = target: T1, Neuronal acetylcholine receptor; alpha4/beta2 (Homo sapiens, UniProt P17787+P43681); experiment: Agonist activity at human high sensitive and low sensitive alpha4beta2 nAChR expressed in SH-EP1 cells assessed as 86Rb+ ion efflux by flip-plate technique relative to sazetidine-A; type: functional, cell-based
Procedure, shortened: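 SH-EP1-hα4β2 cells (stably transfected human α4 and β2, low passage 1−26) express mixed high- and low-sensitivity α4β2-nAChRs. Efficacy was measured by 86Rb+ flux on this mixed population. High-sensitivity efficacy was extrapolated by defining a reference agonist as 100% full agonist at the HS receptor.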

Rattus norvegicus = species on record: Rattus norvegicus; experiment: Selectivity ratio of Ki for rat alpha3beta4 to Ki for rat alpha4beta2
Procedure, shortened: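 Ki values from [3H]epibatidine competition binding at heterologously expressed rat nAChR subtypes, using the PDSP protocol; selectivity taken as the α3β4/α4β2 Ki ratio.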

[5] = target: T2, Neuronal acetylcholine receptors; alpha-3/beta-4, alpha-5, beta-2 (Homo sapiens) (UniProt P17787+P30926+P32297+P30532); experiment: Agonist activity at alpha3beta4alpha5beta2 in human SH-SY5Y cells at 10 uM by 86Rb+ flux assay; type: functional, cell-based
Procedure, shortened: (§1)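 Human neuroblastoma SH-SY5Y cells endogenously express α3β4* nAChRs (α3, β4, probably α5, sometimes β2); their α7 receptors give no signal under these conditions. Cells were kept at low passage (1−26 from frozen stocks). Function was read as 86Rb+ efflux, with agonist and antagonist modes tested up to 10 μM.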

[6] = target: T3, Acetylcholine receptor; alpha1/beta1/delta/gamma (Homo sapiens) (UniProt P02708+P07510+P11230+Q07001); experiment: Antagonist activity at human alpha1beta1gammadelta nAChR expressed in TE671/RD cells at 10 uM by 86Rb+ flux assay; type: functional, cell-based
Procedure, shortened: (§2)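 Human clonal TE671/RD cells endogenously express muscle-type α1*-nAChRs (α1, β1, γ, δ). Cells were kept at low passage (1−26 from frozen stocks). Function was read as 86Rb+ efflux, with agonist and antagonist modes tested up to 10 μM.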

[7] = target: T4, Neuronal acetylcholine receptor; alpha4/beta2 (Rattus norvegicus, UniProt P09483+P12390); experiment: Displacement of [3H] epibatidine from rat alpha4beta2* nAChR in rat forebrain by beta scintillation counting
[8] = target: T1, Neuronal acetylcholine receptor; alpha4/beta2; experiment: Antagonist activity at human high sensitive and low sensitive alpha4beta2 nAChR expressed in SH-EP1 cells assessed as inhibition of carbamylcholine induced 86Rb+ ion efflux preincubated for 10 mins prior to carbamylcholine-induction measured after 5 mins by flip-plate technique relative to control; type: functional, cell-based
Procedure, shortened: (§3)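 SH-EP1 human epithelial cells stably transfected with separate human α4 and β2 subunit cDNAs express a mixed population of high-sensitivity (2:3 α4:β2) and low-sensitivity (3:2) α4β2-nAChRs. Cells were kept at low passage (1−26 from frozen stocks). Function was read as 86Rb+ ion flux.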

[9] = target: T1, Neuronal acetylcholine receptor; alpha4/beta2; experiment: Partial agonist activity at human high sensitive alpha4beta2 nAChR expressed in SH-EP1 cells assessed as 86Rb+ ion efflux by flip-plate technique relative to sazetidine-A; type: functional, cell-based
Procedure, shortened: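 86Rb+ ion flux in SH-EP1 cells stably transfected with separate human α4 and β2 subunit cDNAs, expressing a mixture of high- and low-sensitivity α4β2 nAChRs. Cells kept at low passage (1−26). Efficacy at the HS form extrapolated relative to a reference agonist defined as a 100% full agonist.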

[10] = target: T5, Neuronal acetylcholine receptor; alpha3/beta4 (Rattus norvegicus, UniProt P04757+P12392); experiment: Displacement of [3H] epibatidine from rat alpha3beta4 nAChR by beta scintillation counting; type: protein-complex assay
[11] = target: T4, Neuronal acetylcholine receptor; alpha4/beta2; experiment: Displacement of [3H] epibatidine from rat alpha4beta2 nAChR by beta scintillation counting; type: protein-complex assay
[12] = target: T3, Acetylcholine receptor; alpha1/beta1/delta/gamma (Homo sapiens); experiment: Agonist activity at human alpha1beta1gammadelta nAChR expressed in TE671/RD cells at 10 uM by 86Rb+ flux assay; type: functional, cell-based; procedure, shortened: as §2
[13] = target: T2, Neuronal acetylcholine receptors; alpha-3/beta-4, alpha-5, beta-2 (Homo sapiens); experiment: Antagonist activity at alpha3beta4alpha5beta2 in human SH-SY5Y cells at 10 uM by 86Rb+ flux assay; type: functional, cell-based; procedure, shortened: as §1
[14] = target: T1, Neuronal acetylcholine receptor; alpha4/beta2; experiment: Antagonist activity at human alpha4beta2 nAChR expressed in SH-EP1 cells assessed as inhibition of carbamylcholine induced 86Rb+ ion efflux preincubated for 10 mins prior to carbamylcholine-induction measured after 5 mins by flip-plate technique; type: functional, cell-based; procedure, shortened: as §3
[15] = target: Neuronal acetylcholine receptor; alpha2/beta4 (Rattus norvegicus, UniProt P12389+P12392); experiment: Displacement of [3H] epibatidine from rat alpha2beta4 nAChR by beta scintillation counting; type: protein-complex assay
[16] = target: T1, Neuronal acetylcholine receptor; alpha4/beta2; experiment: Agonist activity at human alpha4beta2 nAChR expressed in SH-EP1 cells assessed as 86Rb+ ion efflux after 9.5 mins by flip-plate technique; type: functional, cell-based; procedure, shortened: as §3
[17] = target: Neuronal acetylcholine receptor subunit alpha-7 (Homo sapiens) (UniProt P36544); experiment: Displacement of [3H]epibatidine from human alpha7 nAChR expressed in SH-EP1 cells at 10 uM by beta scintillation counting; type: cell-based
Procedure, shortened: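 Membranes from SH-EP1 cells heterologously expressing human α7 nAChRs; test ligand at 10 μM competing with 10 nM [3H]epibatidine; protocol similar to the PDSP one.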

[18] = target: T5, Neuronal acetylcholine receptor; alpha3/beta4; experiment: Displacement of [3H] epibatidine from rat alpha3beta4 nAChR expressed in HEK293 cells by liquid scintillation counting; type: cell-based
[19] = Drug uptake in BALB/cJ mouse brain at 3 mg/kg after 15 mins; type: ADME, organism-based; design: dose 3 mg/kg; details: read-out: Drug uptake
[20] = target: T4, Neuronal acetylcholine receptor; alpha4/beta2; experiment: Displacement of [3H] epibatidine from rat alpha4beta2* nAChR in rat forebrain by liquid scintillation counting
[21] = target: T4, Neuronal acetylcholine receptor; alpha4/beta2; experiment: Displacement of [3H] epibatidine from rat alpha4beta2 nAChR expressed in HEK293 cells by liquid scintillation counting; type: cell-based
[22] = Drug uptake in BALB/cJ mouse brain at 1 mg/kg after 15 mins; type: ADME, organism-based; design: dose 1 mg/kg; details: read-out: Drug uptake

T4 sequence (P09483 whole entry): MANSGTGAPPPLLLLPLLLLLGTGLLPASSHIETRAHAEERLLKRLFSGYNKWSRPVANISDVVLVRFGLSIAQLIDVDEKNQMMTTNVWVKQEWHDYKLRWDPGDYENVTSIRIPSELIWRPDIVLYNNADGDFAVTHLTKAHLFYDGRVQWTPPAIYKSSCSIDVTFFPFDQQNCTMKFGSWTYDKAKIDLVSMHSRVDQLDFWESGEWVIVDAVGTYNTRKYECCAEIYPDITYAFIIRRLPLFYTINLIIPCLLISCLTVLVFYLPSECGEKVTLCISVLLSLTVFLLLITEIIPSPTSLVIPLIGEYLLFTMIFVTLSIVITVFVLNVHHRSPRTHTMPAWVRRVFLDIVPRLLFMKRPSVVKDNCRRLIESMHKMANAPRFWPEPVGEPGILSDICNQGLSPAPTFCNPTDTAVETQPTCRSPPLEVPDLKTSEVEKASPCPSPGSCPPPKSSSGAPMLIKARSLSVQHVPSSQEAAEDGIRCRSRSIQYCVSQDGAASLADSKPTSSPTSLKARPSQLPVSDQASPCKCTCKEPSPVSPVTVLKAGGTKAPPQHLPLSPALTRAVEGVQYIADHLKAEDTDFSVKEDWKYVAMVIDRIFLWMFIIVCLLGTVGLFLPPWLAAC
T4 sequence (P12390 whole entry): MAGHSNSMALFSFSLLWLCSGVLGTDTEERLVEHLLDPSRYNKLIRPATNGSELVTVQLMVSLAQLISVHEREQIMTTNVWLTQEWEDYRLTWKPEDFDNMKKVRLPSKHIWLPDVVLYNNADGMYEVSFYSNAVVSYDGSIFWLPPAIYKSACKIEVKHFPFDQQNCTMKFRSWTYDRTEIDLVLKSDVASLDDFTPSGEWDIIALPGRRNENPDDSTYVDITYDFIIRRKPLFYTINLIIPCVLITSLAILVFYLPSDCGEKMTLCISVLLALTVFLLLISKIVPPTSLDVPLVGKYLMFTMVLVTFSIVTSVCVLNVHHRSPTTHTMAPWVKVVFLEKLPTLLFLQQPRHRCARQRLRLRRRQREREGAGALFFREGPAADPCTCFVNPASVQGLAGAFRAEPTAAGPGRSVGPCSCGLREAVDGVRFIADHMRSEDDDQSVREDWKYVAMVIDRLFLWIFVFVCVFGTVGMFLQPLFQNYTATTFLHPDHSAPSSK
Chain of Neuronal acetylcholine receptor; alpha4/beta4 (P09483 whole entry): as the sequence (P09483 whole entry) above
Chain of Neuronal acetylcholine receptor; alpha4/beta4 (P12392 whole entry): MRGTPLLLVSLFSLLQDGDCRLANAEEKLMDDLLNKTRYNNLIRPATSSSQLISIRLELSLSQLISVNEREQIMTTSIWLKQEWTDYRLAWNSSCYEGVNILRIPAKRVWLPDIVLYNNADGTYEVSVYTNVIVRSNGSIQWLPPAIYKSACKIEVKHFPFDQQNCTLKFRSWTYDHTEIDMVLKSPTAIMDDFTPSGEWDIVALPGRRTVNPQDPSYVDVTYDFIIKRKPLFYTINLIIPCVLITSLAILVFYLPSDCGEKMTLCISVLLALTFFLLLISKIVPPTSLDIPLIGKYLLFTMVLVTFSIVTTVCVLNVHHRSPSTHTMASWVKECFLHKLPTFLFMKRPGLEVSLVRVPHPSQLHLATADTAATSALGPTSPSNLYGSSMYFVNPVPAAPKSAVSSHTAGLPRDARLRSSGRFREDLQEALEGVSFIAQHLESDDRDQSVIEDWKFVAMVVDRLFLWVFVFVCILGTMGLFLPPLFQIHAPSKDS
Chain of Neuronal acetylcholine receptor; alpha2/beta4 (P12389 whole entry): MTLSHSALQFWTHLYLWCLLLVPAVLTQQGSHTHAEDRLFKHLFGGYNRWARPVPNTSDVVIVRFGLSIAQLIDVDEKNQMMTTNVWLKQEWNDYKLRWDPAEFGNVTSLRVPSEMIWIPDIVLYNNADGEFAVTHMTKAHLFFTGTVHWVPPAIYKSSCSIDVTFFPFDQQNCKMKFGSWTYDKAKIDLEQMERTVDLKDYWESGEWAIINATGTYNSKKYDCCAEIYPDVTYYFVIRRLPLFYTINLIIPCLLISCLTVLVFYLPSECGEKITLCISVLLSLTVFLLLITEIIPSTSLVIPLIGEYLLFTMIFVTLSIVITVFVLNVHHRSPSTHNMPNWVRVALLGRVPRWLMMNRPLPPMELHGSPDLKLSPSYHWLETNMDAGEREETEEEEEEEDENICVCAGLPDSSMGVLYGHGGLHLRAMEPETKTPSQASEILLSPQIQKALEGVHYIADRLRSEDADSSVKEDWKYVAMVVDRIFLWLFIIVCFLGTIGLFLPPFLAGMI
Chain of Neuronal acetylcholine receptor; alpha2/beta4 (P12392 whole entry): as the sequence (P12392 whole entry) above
Chain of Neuronal acetylcholine receptor; alpha2/beta2 (P12389 whole entry): as the sequence (P12389 whole entry) above
Chain of Neuronal acetylcholine receptor; alpha2/beta2 (P12390 whole entry): as the sequence (P12390 whole entry) above
T1 sequence (P17787 whole entry): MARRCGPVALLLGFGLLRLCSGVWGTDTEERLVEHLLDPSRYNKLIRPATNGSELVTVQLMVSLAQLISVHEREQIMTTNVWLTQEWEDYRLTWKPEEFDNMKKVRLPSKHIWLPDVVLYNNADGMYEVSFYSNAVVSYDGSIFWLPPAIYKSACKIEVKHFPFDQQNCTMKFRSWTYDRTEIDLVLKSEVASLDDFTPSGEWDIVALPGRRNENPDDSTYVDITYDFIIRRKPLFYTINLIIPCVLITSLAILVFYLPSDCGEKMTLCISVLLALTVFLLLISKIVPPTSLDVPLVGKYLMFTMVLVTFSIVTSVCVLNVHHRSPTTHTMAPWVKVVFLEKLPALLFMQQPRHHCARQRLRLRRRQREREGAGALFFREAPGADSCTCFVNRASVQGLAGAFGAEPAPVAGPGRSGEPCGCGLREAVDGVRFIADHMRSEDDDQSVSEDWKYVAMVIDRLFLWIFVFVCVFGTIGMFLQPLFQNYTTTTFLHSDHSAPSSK
T1 sequence (P43681 whole entry): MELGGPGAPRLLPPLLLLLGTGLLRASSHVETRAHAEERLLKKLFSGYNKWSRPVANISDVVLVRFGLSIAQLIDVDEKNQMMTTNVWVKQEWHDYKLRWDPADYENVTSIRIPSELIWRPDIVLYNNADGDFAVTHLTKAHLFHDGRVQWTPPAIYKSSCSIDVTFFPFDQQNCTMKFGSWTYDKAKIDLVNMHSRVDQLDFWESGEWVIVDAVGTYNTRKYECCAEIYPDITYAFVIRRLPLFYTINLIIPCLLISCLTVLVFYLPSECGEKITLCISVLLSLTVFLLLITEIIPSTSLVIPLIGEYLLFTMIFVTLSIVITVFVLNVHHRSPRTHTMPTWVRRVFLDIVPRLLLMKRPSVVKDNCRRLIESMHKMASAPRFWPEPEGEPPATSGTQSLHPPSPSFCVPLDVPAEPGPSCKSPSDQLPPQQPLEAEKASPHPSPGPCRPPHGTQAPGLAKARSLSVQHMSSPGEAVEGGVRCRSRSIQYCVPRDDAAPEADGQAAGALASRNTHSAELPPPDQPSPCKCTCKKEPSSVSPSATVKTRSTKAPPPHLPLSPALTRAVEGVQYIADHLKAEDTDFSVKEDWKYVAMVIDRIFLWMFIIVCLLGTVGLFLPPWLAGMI
T2 sequence (P17787 whole entry, looked up): as the sequence (P17787 whole entry) above
T2 sequence (P30532 whole entry, looked up): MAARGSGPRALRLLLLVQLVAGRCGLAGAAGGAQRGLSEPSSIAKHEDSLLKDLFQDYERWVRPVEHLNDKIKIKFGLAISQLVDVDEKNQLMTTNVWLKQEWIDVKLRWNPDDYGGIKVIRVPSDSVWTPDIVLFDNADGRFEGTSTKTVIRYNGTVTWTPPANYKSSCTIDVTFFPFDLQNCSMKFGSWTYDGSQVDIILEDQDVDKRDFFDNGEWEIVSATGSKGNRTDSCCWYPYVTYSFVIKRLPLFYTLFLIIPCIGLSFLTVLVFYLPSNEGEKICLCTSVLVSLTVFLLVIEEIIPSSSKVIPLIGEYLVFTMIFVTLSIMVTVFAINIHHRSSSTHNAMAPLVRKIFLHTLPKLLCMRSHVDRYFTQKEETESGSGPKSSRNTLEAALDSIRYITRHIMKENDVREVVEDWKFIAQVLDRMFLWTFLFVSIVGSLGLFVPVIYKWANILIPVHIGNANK
T2 sequence (P30926 whole entry, looked up): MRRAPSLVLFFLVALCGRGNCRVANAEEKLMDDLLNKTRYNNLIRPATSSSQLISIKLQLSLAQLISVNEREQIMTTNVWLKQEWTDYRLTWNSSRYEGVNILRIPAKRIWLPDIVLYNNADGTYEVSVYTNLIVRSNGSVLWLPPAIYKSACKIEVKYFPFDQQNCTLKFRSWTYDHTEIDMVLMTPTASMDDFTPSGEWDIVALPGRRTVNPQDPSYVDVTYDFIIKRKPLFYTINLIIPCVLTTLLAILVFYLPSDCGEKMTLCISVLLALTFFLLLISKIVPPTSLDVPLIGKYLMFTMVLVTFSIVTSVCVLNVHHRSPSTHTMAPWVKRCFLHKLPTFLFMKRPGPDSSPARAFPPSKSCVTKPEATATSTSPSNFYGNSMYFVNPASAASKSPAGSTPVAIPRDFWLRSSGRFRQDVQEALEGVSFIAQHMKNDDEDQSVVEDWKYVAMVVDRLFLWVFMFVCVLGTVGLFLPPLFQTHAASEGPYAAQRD
T2 sequence (P32297 whole entry, looked up): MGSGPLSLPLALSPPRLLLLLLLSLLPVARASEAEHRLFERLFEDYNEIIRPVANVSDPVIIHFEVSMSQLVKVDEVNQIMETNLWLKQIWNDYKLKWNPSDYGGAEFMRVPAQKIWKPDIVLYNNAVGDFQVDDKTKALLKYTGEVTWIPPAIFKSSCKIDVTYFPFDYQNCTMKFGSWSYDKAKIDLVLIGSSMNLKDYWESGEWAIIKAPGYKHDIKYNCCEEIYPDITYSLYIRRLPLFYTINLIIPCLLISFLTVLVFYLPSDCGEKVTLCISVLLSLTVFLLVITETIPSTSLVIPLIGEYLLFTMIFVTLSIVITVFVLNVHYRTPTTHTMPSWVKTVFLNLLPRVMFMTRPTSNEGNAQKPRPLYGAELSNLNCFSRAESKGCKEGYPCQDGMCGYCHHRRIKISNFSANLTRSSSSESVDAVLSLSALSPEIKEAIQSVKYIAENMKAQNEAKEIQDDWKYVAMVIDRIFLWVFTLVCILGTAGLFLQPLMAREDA

| Compound | Ki [1] [nM] | Ki [2] [nM] | Ki [3] [nM] | Efficacy [4] [%] | Ratio Ki (Rattus norvegicus) | Activity [5] | Activity [6] | Ki [7] [nM] | Efficacy [8] [%] | Efficacy [9] [%] | Ki [10] [nM] | Ki [11] [nM] | Activity [12] | Activity [13] | IC50 [14] [nM] | Ki [15] [nM] | EC50 [16] [nM] | further results |
| --- | --- | --- | --- | --- | --- | --- | --- | --- | --- | --- | --- | --- | --- | --- | --- | --- | --- | --- |
| COCC[C@@H]1C[C@H]1c1cncc(OC[C@@H]2CCN2)c1 | 0.5 | 96.5 | 20 | 8 | > 16700 | inactive | inactive | 6.2 | 75 | 62 | > 10000 | 0.6 | inactive | inactive | 50.4 | 405 | 43.1 |  |
| CN(C)C(=O)OCC[C@H]1C[C@@H]1c1cncc(OC[C@@H]2CCN2)c1 | 0.3 | 281 | 15 | 15 | > 100000 | inactive | inactive | 2.1 | 85 | 71 | > 10000 | 0.4 | inactive | inactive | 19.1 | 261 | 18.2 |  |
| O=C(NC1CC1)OCC[C@H]1C[C@@H]1c1cncc(OC[C@@H]2CCN2)c1 | 0.9 | 234 | 16 | 27 | > 100000 | inactive | inactive | 2.4 | 82 | 80 | > 10000 | 0.7 | inactive | inactive | 19.6 | 720 | 23.3 |  |
| O=C(Nc1ccccc1)OCC[C@H]1C[C@@H]1c1cncc(OC[C@@H]2CCN2)c1 | 1.2 | 551 | 24.4 | 24 | 14800 | inactive | inactive | 5.9 | 87 | 78 | 8850 | 0.6 | inactive | inactive | 50.2 | 241 | 48.9 |  |
| OCC[C@@H]1C[C@H]1c1cncc(OC[C@@H]2CCN2)c1 | 0.5 | 29 | 17 | 10 | 1500 | inactive | inactive | 3.7 | 69 | 65 | 1040 | 0.7 | inactive | inactive | 50.9 | 65 | 34.6 |  |
| O=C(OCC[C@H]1C[C@@H]1c1cncc(OC[C@@H]2CCN2)c1)N1CCCC1 | 1.5 | 162 | 21.5 | 23 | > 100000 | inactive | inactive | 4 | 84 | 69 | > 10000 | 0.8 | inactive | inactive | 48.5 | 2330 | 44.4 | %max [17]: 30% |
| CN1CCC[C@H]1c1cccnc1 |  |  |  |  |  | inactive | inactive |  |  |  |  |  | inactive | inactive |  |  |  |  |
| OCCCCC#Cc1cncc(OC[C@@H]2CCN2)c1 |  |  |  | 55 | 24000 | inactive | inactive |  | 63 | 100 |  |  | inactive | inactive | 4.8 |  | 5.8 | Ki [18]: 1000 nM; concentration at 0.25 h [19]: 10 ng/g; Ki [20]: 0.9 nM; Ki [21]: 0.4 nM; concentration at 0.25 h [22]: 3 ng/g |
